Test results: ChEMBL document CHEMBL1148700, “Synthesis and identification of [1,2,4]thiadiazole derivatives as a new series of potent and orally active dual agonists of peroxisome proliferator-activated receptors alpha and delta” (J Med Chem, 2007)
Values joined by “and” are separate entries in the source; they are usually repeats but may differ in a detail not shown here. Equal entries are not always repeated. Active and inactive are the calls of the source. No cut-off for these calls is given here.

What was measured:
[1] = molecular target: T1, Peroxisome proliferator-activated receptor alpha (Homo sapiens) (UniProt Q07869); experiment: Agonist activity at PPARalpha expressed in HEK293 cells by measuring Gal4 luciferase reporter activity relative to (S)-2- {2-[1-Ethyl-3-(4-trifluoromethoxyphenyl)ureido] indan-5-ylsulfanyl}-2- methylpropionic acid; assay type: functional, cell-based
T1 sequence (whole entry): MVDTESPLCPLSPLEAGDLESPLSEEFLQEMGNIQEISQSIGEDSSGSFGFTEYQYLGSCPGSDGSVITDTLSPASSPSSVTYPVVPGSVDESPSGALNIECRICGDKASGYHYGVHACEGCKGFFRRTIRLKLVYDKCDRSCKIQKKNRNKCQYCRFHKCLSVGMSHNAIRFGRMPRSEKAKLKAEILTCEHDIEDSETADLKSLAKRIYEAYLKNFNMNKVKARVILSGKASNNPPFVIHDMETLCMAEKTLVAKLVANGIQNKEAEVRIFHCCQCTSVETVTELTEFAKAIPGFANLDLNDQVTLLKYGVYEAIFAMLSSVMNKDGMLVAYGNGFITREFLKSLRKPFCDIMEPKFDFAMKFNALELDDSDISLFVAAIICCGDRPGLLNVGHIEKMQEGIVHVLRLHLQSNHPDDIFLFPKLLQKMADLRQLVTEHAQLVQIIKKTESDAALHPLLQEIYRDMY
Procedure, shortened: (§1)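 HEK293 cells grown in DMEM/F-12 with 10% FBS and glutamine, cotransfected with a PPARα ligand-binding domain-Gal4 chimera and a Gal4-luciferase reporter. Next day switched to 5% charcoal-treated FBS medium, replated after 6 h at 50 000 cells/well, and cultured overnight. Compound or vehicle (0.1% DMSO) added for 24 h at 37 °C. Luciferase read by Steady-Glo; percent efficacy given relative to a reference PPARα agonist.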

Rattus norvegicus [2] = experiment: Decrease in serum LDL-C levels in hypercholesterolemic Sprague-Dawley rat at 0.1 to 3 mg/kg/day, po after 8 days; assay type: functional, organism-based
Procedure, shortened: (§2)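 Male Sprague-Dawley rats (275-325 g) were fed a high-cholesterol atherogenic diet for 6 days before and throughout treatment; lean controls got normal chow plus vehicle. Drug in 0.5% Methocel was given orally at 10 mL/kg once daily for 8 days. On day 9, retro-orbital blood was taken under CO2/O2 anesthesia and serum lipids measured on a COBAS analyzer. n = 8/group; one-way ANOVA with Dunnett's test.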

[3] = Tmax in rat at 3 mg/kg, po; assay type: ADME, organism-based; parameters: dose 3 mg/kg, route oral; conditions: in vivo
Procedure, shortened: (§3)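 Heparinized orbital-sinus blood was collected; plasma was precipitated with acetonitrile plus internal standard and quantified by LC-MS-MS using calibration standards prepared in plasma.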

[4] = Bioavailability in rat at 3 mg/kg, po; assay type: ADME, organism-based; conditions: in vivo; procedure, shortened: as §3
[5] = AUC in rat at 3 mg/kg; assay type: ADME, organism-based; parameters: dose 3 mg/kg; conditions: plasma
Mus musculus [6] = experiment: Effect on lipid homeostasis in human apoA1 transgenic mouse assessed as decrease in triglyceride level at 3 mg/kg, po after 7 days; assay type: functional; parameters: scale not given: the % may be the effect or the level left
Procedure, shortened: (§4)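 Male human apoA1 transgenic mice were given 3 mg/kg orally as a 0.5% methylcellulose suspension for 7 days. Serum HDL-C, triglyceride and free fatty acids were sampled under fed conditions and measured on a COBAS Mira Plus analyzer. n = 8/group; one-way ANOVA with Dunnett's test vs vehicle control.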

[7] = molecular target: Liver X receptor (Homo sapiens) (UniProt Q13133+P55055); experiment: Effect on LXR; assay type: protein assay
Mus musculus [8] = experiment: Effect on lipid homeostasis in C57BL/6J Lepob mouse assessed as decrease in serum triglyceride levels at 1 mg/kg, po after 11 days; assay type: functional; parameters: scale not given: the % may be the effect or the level left
Procedure, shortened: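 Seven-week-old female ob/ob (C57BL/6J-Lepob) mice were dosed orally with a 0.5% methylcellulose suspension for 11 days. Serum TG, glucose and FFA were taken under fed conditions and measured on a COBAS Mira Plus analyzer, and liver was weighed. Mean ± SEM, n = 8; one-way ANOVA with Dunnett's test vs vehicle.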

Rattus norvegicus [9] = experiment: Increase in serum HDL-C levels in hypercholesterolemic Sprague-Dawley rat at 0.1 to 3 mg/kg/day, po after 8 days; assay type: functional, organism-based; procedure, shortened: as §2
[10] = Half life in rat at 3 mg/kg; assay type: ADME, organism-based; parameters: dose 3 mg/kg; conditions: in vivo
Procedure, shortened: (§5)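 Rats given 3 mg/kg; IV formulation was a solution in 10% w/v Solutol in 5% dextrose in water (D5W). Blood was drawn by orbital sinus puncture into heparinized tubes. Plasma was protein-precipitated with acetonitrile containing internal standard, centrifuged at 5000g for 3 min and analysed by LC-MS-MS against plasma calibration standards.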

[11] = molecular target: Retinoid X receptor (Homo sapiens) (UniProt P28702+P48443+P19793); experiment: Effect on RXR; assay type: protein assay
Chain of Retinoid X receptor (Homo sapiens) (P19793 whole entry, looked up): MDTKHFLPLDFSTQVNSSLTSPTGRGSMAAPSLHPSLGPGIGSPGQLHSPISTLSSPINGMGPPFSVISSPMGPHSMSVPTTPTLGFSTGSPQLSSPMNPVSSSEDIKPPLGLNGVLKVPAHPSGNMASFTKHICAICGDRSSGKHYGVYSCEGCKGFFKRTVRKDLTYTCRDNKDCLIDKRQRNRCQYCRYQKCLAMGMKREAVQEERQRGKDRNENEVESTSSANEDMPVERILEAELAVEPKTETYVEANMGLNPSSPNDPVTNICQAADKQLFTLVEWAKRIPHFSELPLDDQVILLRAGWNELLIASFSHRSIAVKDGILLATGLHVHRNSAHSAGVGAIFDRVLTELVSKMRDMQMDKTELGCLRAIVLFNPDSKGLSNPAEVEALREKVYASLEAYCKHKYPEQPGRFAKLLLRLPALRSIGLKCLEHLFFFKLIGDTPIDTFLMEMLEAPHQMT
Chain of Retinoid X receptor (Homo sapiens) (P28702 whole entry, looked up): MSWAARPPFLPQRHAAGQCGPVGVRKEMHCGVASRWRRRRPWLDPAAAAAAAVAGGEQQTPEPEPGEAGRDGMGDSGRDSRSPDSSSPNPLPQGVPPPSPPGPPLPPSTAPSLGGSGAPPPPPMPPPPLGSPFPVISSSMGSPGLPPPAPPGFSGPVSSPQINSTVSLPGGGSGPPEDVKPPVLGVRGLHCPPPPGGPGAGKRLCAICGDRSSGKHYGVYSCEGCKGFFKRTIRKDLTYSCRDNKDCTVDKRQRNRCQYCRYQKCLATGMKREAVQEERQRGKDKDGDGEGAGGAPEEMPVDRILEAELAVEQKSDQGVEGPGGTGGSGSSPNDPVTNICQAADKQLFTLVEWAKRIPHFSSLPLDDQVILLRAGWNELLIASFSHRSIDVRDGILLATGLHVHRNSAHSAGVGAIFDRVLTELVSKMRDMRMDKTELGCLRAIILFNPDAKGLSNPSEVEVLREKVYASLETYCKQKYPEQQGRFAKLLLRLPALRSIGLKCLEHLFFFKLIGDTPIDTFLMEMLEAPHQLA
Chain of Retinoid X receptor (Homo sapiens) (P48443 whole entry, looked up): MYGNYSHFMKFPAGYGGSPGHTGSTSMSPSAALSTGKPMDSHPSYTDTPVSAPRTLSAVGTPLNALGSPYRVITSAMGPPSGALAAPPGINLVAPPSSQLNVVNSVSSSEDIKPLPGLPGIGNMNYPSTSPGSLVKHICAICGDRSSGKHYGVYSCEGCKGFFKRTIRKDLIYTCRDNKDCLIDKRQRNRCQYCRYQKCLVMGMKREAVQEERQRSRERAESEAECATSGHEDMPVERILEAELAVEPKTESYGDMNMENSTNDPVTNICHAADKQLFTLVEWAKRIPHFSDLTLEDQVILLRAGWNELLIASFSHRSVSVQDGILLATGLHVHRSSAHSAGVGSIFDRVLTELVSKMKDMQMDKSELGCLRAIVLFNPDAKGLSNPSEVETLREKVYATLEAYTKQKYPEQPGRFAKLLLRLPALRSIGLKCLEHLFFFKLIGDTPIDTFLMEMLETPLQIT

Mus musculus [12] = experiment: Effect on lipid homeostasis in human apoA1 transgenic mouse assessed as decrease in free fatty acid levels at 3 mg/kg, po after 7 days; assay type: functional; parameters: scale not given: the % may be the effect or the level left; procedure, shortened: as §4
[13] = Cmax in rat at 3 mg/kg, po; assay type: ADME, organism-based; parameters: dose 3 mg/kg, route oral; conditions: in vivo; procedure, shortened: as §3
[14] = molecular target: T2, Bile acid receptor (Homo sapiens) (UniProt Q96RI1); experiment: Effect on FXR
T2 sequence (whole entry): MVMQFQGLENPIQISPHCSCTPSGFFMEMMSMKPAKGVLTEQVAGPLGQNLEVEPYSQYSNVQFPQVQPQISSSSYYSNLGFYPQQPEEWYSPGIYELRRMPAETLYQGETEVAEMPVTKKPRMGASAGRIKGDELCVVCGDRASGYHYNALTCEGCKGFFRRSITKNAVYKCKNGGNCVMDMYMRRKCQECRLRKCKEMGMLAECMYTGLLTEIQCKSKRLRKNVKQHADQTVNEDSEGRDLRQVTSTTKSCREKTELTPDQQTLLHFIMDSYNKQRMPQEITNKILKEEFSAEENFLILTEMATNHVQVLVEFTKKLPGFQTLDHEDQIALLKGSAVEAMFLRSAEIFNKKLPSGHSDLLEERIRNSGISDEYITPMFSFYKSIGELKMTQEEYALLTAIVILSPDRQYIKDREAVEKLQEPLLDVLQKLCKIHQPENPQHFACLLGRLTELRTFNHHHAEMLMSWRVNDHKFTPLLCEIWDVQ

[15] = molecular target: T3, Peroxisome proliferator-activated receptor gamma (Homo sapiens, UniProt P37231); experiment: Agonist activity at PPARgamma expressed in HEK293 cells by measuring Gal4 luciferase reporter activity; assay type: functional, cell-based
T3 sequence (P37231 whole entry): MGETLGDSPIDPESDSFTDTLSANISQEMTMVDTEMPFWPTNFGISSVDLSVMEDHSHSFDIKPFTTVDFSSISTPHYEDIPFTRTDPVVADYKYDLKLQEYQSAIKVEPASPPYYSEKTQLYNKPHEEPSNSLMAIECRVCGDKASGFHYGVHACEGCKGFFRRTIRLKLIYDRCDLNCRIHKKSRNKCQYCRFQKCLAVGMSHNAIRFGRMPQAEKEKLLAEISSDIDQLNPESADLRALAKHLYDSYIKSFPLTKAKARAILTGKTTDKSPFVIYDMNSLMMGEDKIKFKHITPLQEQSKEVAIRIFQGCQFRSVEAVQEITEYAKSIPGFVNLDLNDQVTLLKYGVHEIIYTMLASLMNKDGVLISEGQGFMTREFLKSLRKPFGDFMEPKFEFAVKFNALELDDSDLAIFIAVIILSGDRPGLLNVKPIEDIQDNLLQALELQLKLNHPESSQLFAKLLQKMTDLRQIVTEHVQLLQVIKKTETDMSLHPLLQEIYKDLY

[16] = Clearance in rat at 3 mg/kg; assay type: ADME, organism-based; parameters: dose 3 mg/kg; conditions: in vivo; procedure, shortened: as §5
[17] = molecular target: Retinoic acid receptor (Homo sapiens) (UniProt P13631+P10826+P10276); experiment: Effect on RAR; assay type: protein assay
Chain of Retinoic acid receptor (Homo sapiens) (P10276 whole entry, looked up): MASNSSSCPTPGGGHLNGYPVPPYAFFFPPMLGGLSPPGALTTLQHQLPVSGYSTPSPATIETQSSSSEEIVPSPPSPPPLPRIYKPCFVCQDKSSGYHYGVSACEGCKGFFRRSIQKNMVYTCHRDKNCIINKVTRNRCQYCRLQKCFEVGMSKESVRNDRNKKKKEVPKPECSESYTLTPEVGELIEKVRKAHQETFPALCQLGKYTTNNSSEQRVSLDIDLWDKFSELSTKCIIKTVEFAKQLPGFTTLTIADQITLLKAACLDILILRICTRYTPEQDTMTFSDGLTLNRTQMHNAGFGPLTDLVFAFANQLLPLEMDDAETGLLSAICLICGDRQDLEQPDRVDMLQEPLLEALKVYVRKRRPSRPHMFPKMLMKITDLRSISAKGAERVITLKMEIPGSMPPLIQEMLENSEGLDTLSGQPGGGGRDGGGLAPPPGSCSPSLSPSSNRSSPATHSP
Chain of Retinoic acid receptor (Homo sapiens) (P10826 whole entry, looked up): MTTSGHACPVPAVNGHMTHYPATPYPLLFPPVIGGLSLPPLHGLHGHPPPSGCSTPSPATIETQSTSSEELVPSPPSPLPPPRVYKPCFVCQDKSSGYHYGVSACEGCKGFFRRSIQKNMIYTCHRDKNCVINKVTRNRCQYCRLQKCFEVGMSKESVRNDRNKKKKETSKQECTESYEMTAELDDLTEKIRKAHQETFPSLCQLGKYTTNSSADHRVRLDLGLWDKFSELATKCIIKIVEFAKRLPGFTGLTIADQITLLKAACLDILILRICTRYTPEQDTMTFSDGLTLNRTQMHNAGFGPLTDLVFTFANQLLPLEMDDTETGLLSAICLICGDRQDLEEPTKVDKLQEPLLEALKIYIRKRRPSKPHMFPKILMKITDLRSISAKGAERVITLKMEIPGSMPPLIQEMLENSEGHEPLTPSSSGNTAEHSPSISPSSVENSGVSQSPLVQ
Chain of Retinoic acid receptor (Homo sapiens) (P13631 whole entry, looked up): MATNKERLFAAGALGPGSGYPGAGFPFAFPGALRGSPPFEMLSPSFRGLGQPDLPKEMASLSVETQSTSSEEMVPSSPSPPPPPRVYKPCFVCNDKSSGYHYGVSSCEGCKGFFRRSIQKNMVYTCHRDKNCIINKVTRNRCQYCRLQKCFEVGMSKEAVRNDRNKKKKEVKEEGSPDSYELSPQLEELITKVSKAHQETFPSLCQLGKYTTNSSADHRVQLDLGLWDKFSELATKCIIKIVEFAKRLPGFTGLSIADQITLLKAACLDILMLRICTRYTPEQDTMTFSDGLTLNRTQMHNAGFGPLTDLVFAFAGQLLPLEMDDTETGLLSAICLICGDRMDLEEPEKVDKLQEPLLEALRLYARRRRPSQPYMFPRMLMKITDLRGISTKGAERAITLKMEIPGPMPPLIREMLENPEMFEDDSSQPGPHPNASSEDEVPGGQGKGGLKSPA

Mus musculus [18] = experiment: Effect on lipid homeostasis in human apoA1 transgenic mouse assessed as increase in HDL-C levels at 3 mg/kg, po after 7 days; assay type: functional; procedure, shortened: as §4
[19] = molecular target: T4, Peroxisome proliferator-activated receptor alpha (Mus musculus, UniProt P23204); experiment: Efficacy on PPARalpha in mouse by HD assay
T4 sequence (P23204 whole entry): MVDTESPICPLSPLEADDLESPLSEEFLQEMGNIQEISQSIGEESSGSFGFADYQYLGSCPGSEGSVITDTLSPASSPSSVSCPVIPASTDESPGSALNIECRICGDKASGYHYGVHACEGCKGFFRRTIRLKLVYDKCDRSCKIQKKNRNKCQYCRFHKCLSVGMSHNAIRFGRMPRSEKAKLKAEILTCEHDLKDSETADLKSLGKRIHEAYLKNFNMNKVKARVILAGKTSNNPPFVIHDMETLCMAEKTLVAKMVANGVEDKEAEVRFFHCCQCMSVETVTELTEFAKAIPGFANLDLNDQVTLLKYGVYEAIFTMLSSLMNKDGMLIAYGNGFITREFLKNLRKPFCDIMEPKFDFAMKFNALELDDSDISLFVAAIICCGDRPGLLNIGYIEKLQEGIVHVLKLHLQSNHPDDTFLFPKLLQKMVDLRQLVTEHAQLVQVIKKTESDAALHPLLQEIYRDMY

[20] = molecular target: T5, Peroxisome proliferator-activated receptor alpha (Homo sapiens, UniProt Q07869); experiment: Agonist activity at PPARalpha expressed in HEK293 cells by measuring Gal4 luciferase reporter activity; assay type: functional, cell-based; procedure, shortened: as §1
T5 sequence (Q07869 whole entry): T1 sequence (whole entry)

[21] = molecular target: T6, Peroxisome proliferator-activated receptor delta (Homo sapiens, UniProt Q03181); experiment: Agonist activity at PPARdelta expressed in HEK293 cells by measuring Gal4 luciferase reporter activity; assay type: functional, cell-based
T6 sequence (Q03181 whole entry): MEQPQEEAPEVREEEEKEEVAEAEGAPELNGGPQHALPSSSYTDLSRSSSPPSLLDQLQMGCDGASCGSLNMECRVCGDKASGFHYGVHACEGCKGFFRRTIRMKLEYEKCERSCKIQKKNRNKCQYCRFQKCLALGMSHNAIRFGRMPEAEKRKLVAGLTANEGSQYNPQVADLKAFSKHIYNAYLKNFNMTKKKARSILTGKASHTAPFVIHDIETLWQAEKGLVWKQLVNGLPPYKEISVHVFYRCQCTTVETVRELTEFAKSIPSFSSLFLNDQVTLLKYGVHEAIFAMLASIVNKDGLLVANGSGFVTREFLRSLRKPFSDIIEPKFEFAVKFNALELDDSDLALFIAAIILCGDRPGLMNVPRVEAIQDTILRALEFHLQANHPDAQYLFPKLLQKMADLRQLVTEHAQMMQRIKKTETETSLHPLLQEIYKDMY

Homo sapiens = organism: Homo sapiens; experiment: Selectivity for PPARdelta over PPARalpha

Q: Which Activity [1] does the source give for Cc1cc(OCc2nc(-c3ccc(C(F)(F)F)cc3)ns2)ccc1OC(C)(C)C(=O)O here?
A: 71%

Q: Which Activity (Rattus norvegicus [2]) does the source give for Cc1cc(SCc2nc(-c3ccc(OC(F)(F)F)cc3)ns2)ccc1OC(C)(C)C(=O)O here?
A: Active

Q: What about the Tmax [3] of the same compound?
A: 0.8 h

Q: And the Activity [1]?
A: 44%

Q: And the bioavailability [4]?
A: 96%

Q: And the AUC [5]?
A: 22000 ng·h/mL

Q: What about the Activity (Mus musculus [6]) of the same compound?
A: 85%

Q: And the Activity [7]?
A: inactive

Q: And the Activity (Mus musculus [8])?
A: 80% and 98.9 mg/dl

Q: And the Activity (Rattus norvegicus [9])?
A: Active

Q: What about the half-life [10] of the same compound?
A: 5.3 h

Q: What about the Activity [11] of the same compound?
A: inactive

Q: What about the Activity (Mus musculus [12]) of the same compound?
A: 31%

Q: What about the Cmax [13] of the same compound?
A: 6680 ng/mL

Q: And the Activity [14]?
A: inactive

Q: And the EC50 [15]?
A: > 3000 nM

Q: What about the clearance [16] of the same compound?
A: 2.2 mL/min/kg

Q: What about the Activity [17] of the same compound?
A: inactive

Q: What about the Activity (Mus musculus [18]) of the same compound?
A: 74%

Q: And the EC50 [19]?
A: 127 nM

Q: Which Activity [1] does the source give for Cc1cc(SCc2nsc(-c3ccc(OC(F)(F)F)cc3)n2)ccc1OC(C)(C)C(=O)O here?
A: 47%

Q: What about the EC50 [15] of the same compound?
A: > 3000 nM

Q: For Cc1cc(SCc2nc(-c3ccc(C(C)(C)C)cc3)ns2)ccc1OC(C)(C)C(=O)O, which Activity [1] is on record?
A: 64%

Q: For Cc1cc(SCc2nc(-c3ccc(C(F)(F)F)cc3)ns2)ccc1OC(C)(C)C(=O)O, which Activity [1] is on record?
A: 51%

Q: And the EC50 [20]?
A: 79 nM

Q: And the EC50 [21]?
A: 6 nM

Q: With Cc1cc(SCc2nc(-c3ccc(C(F)(F)F)cc3)ns2)ccc1OCC(=O)O as the compound, how does the Activity [1] read?
A: 42%

Q: What about the EC50 [15] of the same compound?
A: > 3000 nM

Q: And the Selectivity ratio (Homo sapiens)?
A: 47

Q: With Cc1cc(SCc2nc(-c3ccc(OC(F)(F)F)cc3)ns2)ccc1OC1(C(=O)O)CCCC1 as the compound, how does the Activity [1] read?
A: 31%

Q: With Cc1cc(SCc2nsc(-c3ccc(C(F)(F)F)cc3)n2)ccc1OC(C)(C)C(=O)O as the compound, how does the Activity [1] read?
A: 38%

Q: Which Activity [1] does the source give for Cc1cc(SCc2nc(-c3ccc(Cl)cc3)ns2)ccc1OC(C)(C)C(=O)O here?
A: 38%

Q: Which results are given for Cc1cc(OCc2nc(-c3ccc(OC(F)(F)F)cc3)ns2)ccc1OC(C)(C)C(=O)O?
A: Activity [1]: 80%; EC50 [21]: 12 nM
